According to ChEMBL document CHEMBL4325839, “Design, synthesis and biological evaluations of quaternization harman analogues as potential antibacterial agents” (Eur J Med Chem, 2018):

Legend:
Type in all cases: functional
Staphylococcus aureus [1] = test: Antibacterial activity against methicillin-resistant Staphylococcus aureus ATCC 43300 after 12 to 14 hrs by double dilution method
Summary of the method: (§1)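 Broth double-dilution MIC per NCCLS. Bacteria at 1×10^6 CFU/mL in Luria-Bertani medium. Compounds dissolved in DMSO as stock, then diluted in medium to 200, 100, 50, 25, 12.5, 6.25 and 3.125 nmol/mL (DMSO <0.5%); some also tested at 256–1 µg/mL. Incubated at 37 °C for 12–14 h. MIC read as lowest concentration giving visible growth inhibition.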

Ralstonia solanacearum = test: Antibacterial activity against Ralstonia solanacearum CGMCC 1.12711 measured after 12 to 14 hrs by double dilution method; summary of the method: as §1
Bacillus subtilis = test: Antibacterial activity against Bacillus subtilis 769 after 12 to 14 hrs by double dilution method
Bacillus cereus = test: Antibacterial activity against Bacillus cereus CGMCC 1.1846 after 12 to 14 hrs by double dilution method
Staphylococcus aureus [2] = test: Antibacterial activity against Staphylococcus aureus CGMCC 1.8721 after 12 to 14 hrs by double dilution method
Escherichia coli = test: Antibacterial activity against Escherichia coli CGMCC 1.1636 after 12 to 14 hrs by double dilution method

Row | SMILES | MIC (Staphylococcus aureus [1]) [µM] | MIC (Ralstonia solanacearum) [µM] | MIC (Bacillus subtilis) [µM] | MIC (Bacillus cereus) [µM] | MIC (Staphylococcus aureus [2]) [µM] | MIC (Escherichia coli) [µM]
1 | Cc1ccc(C[n+]2ccc3c([nH]c4ccccc43)c2-c2ccccn2)cc1 | 50 | 50 | 100 | 100 | 25 | > 200
2 | COc1ccc2[nH]c3c(-c4ccc5c(c4)OCO5)[n+](Cc4ccccc4)ccc3c2c1 | 50 | 50 | 50 | 200 | 100 | > 200
3 | COC(=O)c1ccc(-c2c3[nH]c4ccc(OC)cc4c3cc[n+]2Cc2ccccc2Br)cc1 | 75 | 50 | 50 | 100 | 75 | 
4 | COC(=O)c1ccc(-c2c3[nH]c4ccc(OC)cc4c3cc[n+]2Cc2ccc(F)cc2)cc1 | 200 | 150 | 75 | 200 | 100 | 
5 | c1coc(-c2nccc3c2[nH]c2ccccc23)c1 | > 200 | > 200 | > 200 | > 200 | > 200 | > 200
6 | Cc1ccc(C[n+]2ccc3c([nH]c4ccccc43)c2-c2ccc3c(c2)OCO3)cc1 | 50 | 50 | 25 | 100 | 50 | > 200
7 | Cc1ccc(C[n+]2ccc3c([nH]c4ccccc43)c2-c2ccco2)cc1 | 50 | 25 | 25 | 100 | 50 | 100
8 | COc1ccc2[nH]c3c(-c4ccccn4)[n+](Cc4ccc(C)cc4)ccc3c2c1 | 100 | 100 | 100 | 200 | 100 | > 200
9 | COC(=O)c1ccc(-c2c3[nH]c4ccc(OC)cc4c3cc[n+]2Cc2ccccc2)cc1 | 200 | 100 | 100 | 200 | 100 | > 200
10 | COC(=O)c1ccc(-c2nccc3c2[nH]c2ccccc23)cc1 | > 200 | > 200 | > 200 | > 200 | > 200 | > 200
11 | c1ccc2c(c1)[nH]c1c(-c3ccc4c(c3)OCO4)nccc12 | > 200 | > 200 | > 200 | > 200 | > 200 | > 200
12 | COC(=O)c1ccc(-c2nccc3c2[nH]c2ccc(OC)cc23)cc1 | > 200 | > 200 | > 200 | > 200 | > 200 | > 200
13 | COC(=O)c1ccc(-c2c3[nH]c4ccccc4c3cc[n+]2Cc2ccc(C(F)(F)F)cc2)cc1 | 50 | 50 | 50 | 100 | 50 | 200
14 | COC(=O)c1ccc(-c2c3[nH]c4ccc(OC)cc4c3cc[n+]2Cc2cccc(F)c2)cc1 | 200 | 150 | 75 | 200 | 200 | 
15 | CO/N=C(\C(=O)N[C@@H]1C(=O)N2C(C(=O)O)=C(COC(C)=O)CS[C@H]12)c1csc(N)n1 [CEFOTAXIME SODIUM] | 25 | 3.12 | 3.12 | 25 | 1.56 | 1.56
16 | COC(=O)c1ccc(-c2c3[nH]c4ccc(OC)cc4c3cc[n+]2Cc2ccc([N+](=O)[O-])cc2)cc1 | 200 | 100 | 200 | 200 | 100 | 
17 | COc1ccc2[nH]c3c(-c4ccco4)[n+](Cc4ccc(C)cc4)ccc3c2c1 | 50 | 25 | 25 | 100 | 50 | 100
18 | c1ccc(C[n+]2ccc3c([nH]c4ccccc43)c2-c2ccc3c(c2)OCO3)cc1 | 100 | 100 | 50 | 100 | 100 | > 200
19 | C[C@@H]1O[C@@H]1P(=O)(O)O [PHOSPHOMYCIN DISODIUM] | 50 | 50 | 12.5 | 25 | 100 | 6.25
20 | COC(=O)c1ccc(-c2c3[nH]c4ccc(OC)cc4c3cc[n+]2Cc2ccc(C)cc2)cc1 | 100 | 50 | 50 | 50 | 50 | > 200
